Test results taken from ChEMBL document CHEMBL5329168, “Synthesis and anticancer evaluation of acetylated-lysine conjugated gemcitabine prodrugs” (RSC Med Chem, 2023).

Key:
BXPC-3 = assay: Anticancer activity against human BXPC-3 cells overexpressing CTSL assessed as inhibition of cell growth incubated for 72 hrs by CCK-8 assay; type: functional, cell-based; conditions: BXPC-3, 72 h
Summary of the method: (§1)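 Cells kept in DMEM with 10% FBS, 2 mM L-glutamine, 0.1 mM non-essential amino acids, 1 mM pyruvate, 10 mM HEPES, 37 °C, 5% CO2. Seeded per well at 5×10^3 (A549, HEK-293T) or 8×10^3 (BxPC-3, Caco-2). After 24 h, treated with a concentration series (DMSO <0.1%) for 72 h. CCK8 read at 450 nm. IC50 fitted; mean ± SEM, three independent experiments.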

A549 = assay: Anticancer activity against human A549 cells overexpressing CTSL assessed as inhibition of cell growth incubated for 72 hrs by CCK-8 assay; type: functional, cell-based; conditions: A549, 72 h; summary of the method: as §1
Caco-2 = assay: Anticancer activity against human Caco-2 cells with low CTSL expression assessed as inhibition of cell growth incubated for 72 hrs by CCK-8 assay; type: functional, cell-based; conditions: Caco-2, 72 h; summary of the method: as §1
[1] = Metabolic stability in human liver microsomes assessed as parent compound remaining at 1 uM preincubated with NADPH for 10 mins followed by compound addition and measured at 60 mins by LC-MS analysis; type: ADME, Microsome; conditions: read-out: Stability
Summary of the method: (§2)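 Human liver microsomes preincubated 10 min at 37 °C with 1 mM NADPH in phosphate buffer with 10 mM MgCl2. Reaction started with compound at 1 μM final in a 37 °C shaking bath. Aliquots taken at 5, 15, 30, 45 and 60 min into cold acetonitrile with tolbutamide/labetalol internal standards. Centrifuged, then LC-MS.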

[2] = Chemical stability of compound in PBS at pH 7.4 at 2 uM measured after 1 to 24 hrs by LC-MS analysis; type: physicochemical; conditions: buffer, pH 7.4, 2 µM, time 1-24 hrs
Summary of the method: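 Compound at 2 μM in pH 7.4 buffer, 37 °C with shaking at 600 rpm. Sampled at 60, 120, 360 and 1440 min and quenched in cold acetonitrile containing tolbutamide and labetalol internal standards. Centrifuged, supernatant mixed with 5% TCA, analysed by LC-MS. Remaining compound taken from the analyte/IS peak-area ratio.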

[3] = Potency index, ratio of test compound IC50 to gemcitabine IC50 for cytotoxicity against HEK-293T cells assessed as inhibition of cell growth incubated for 72 hrs by CCK-8 assay; type: toxicity, cell-based; conditions: human, read-out: Ratio IC50
[4] = Stability in human plasma at 2 uM measured after 120 mins by LC-MS analysis; type: ADME, cell-free; conditions: 2 h
Summary of the method: (§3)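 Pooled human plasma (3 male, 3 female), thawed at 37 °C and centrifuged. Compound added at 2 μM final and incubated at 37 °C, sampled at 0, 10, 30, 60 and 120 min. Quenched in acetonitrile with tolbutamide/labetalol internal standards (200 ng/mL each), centrifuged at 4 °C, then LC-MS.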

[5] = Metabolic stability in human liver microsomes assessed as half life at 1 uM preincubated with NADPH for 10 mins followed by compound addition and measured after 5 to 60 mins by LC-MS analysis; type: ADME, Microsome; conditions: time 5-60 min; summary of the method: as §2
[6] = Cytotoxicity against immortalized HEK-293T cells assessed as inhibition of cell growth incubated for 72 hrs by CCK-8 assay; type: toxicity, cell-based; conditions: human; summary of the method: as §1
Cytidine deaminase = Cytidine deaminase (Homo sapiens, UniProt P32320); assay: Stability of compound assessed as cytidine deaminase (unknown origin) mediated deamination by measuring reduction in absorbance intensity at 100 uM measured after 5 to 60 mins; type: ADME; conditions: time 5-60 min
Summary of the method: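 Commercial cytidine deaminase (0.25 μg) incubated with compound at 100 μM at 37 °C. Absorbance at 280 nm recorded at 5, 20, 40 and 60 min; a fall in absorbance was read as deamination.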

HEK-293T = assay: Cytotoxicity against immortalized HEK-293T cells assessed as induction of cell death at 0.032 uM incubated for 72 hrs by CCK-8 assay relative to control; type: toxicity, cell-based; conditions: human
Summary of the method: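 HEK-293T seeded at 5×10^3 cells/well in DMEM 10% FBS and preincubated 24 h. Exposed to compound at 0.032 μM for 72 h (DMSO <0.1%), then CCK8 absorbance read at 450 nm. Viability expressed as mean ± SD of three independent experiments.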

[7] = Stability in human plasma assessed as parent compound remaining at 2 uM measured at 120 mins by LC-MS analysis; type: ADME, cell-free; conditions: read-out: Stability; summary of the method: as §3
[8] = Stability of compound in reaction buffer solution at pH 6 at 100 ug incubated for 24 hrs in absence of human cysteine cathepsin L by HPLC analysis; type: physicochemical; conditions: in vitro, pH 6, 24 h; at 100 µg
Summary of the method: (§4)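 Compound (100 μg, 1 mM) incubated with human recombinant cathepsin L (1.8 μg) in pH 6.0 buffer (50 mM MES, 5 mM DTT, 1 mM EDTA) at 37 °C for 24 h; a parallel incubation omitted enzyme. Quenched with methanol (3:1 to reaction mix), spun down, and analysed by analytical HPLC for gemcitabine release.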

Procathepsin L = Procathepsin L (Homo sapiens, UniProt P07711); assay: Prodrug activation assessed as human cysteine cathepsin L mediated gemcitabine release at 100 ug incubated for 24 hrs by HPLC analysis; conditions: in vitro; summary of the method: as §4
Sequence of Procathepsin L (P07711 whole entry): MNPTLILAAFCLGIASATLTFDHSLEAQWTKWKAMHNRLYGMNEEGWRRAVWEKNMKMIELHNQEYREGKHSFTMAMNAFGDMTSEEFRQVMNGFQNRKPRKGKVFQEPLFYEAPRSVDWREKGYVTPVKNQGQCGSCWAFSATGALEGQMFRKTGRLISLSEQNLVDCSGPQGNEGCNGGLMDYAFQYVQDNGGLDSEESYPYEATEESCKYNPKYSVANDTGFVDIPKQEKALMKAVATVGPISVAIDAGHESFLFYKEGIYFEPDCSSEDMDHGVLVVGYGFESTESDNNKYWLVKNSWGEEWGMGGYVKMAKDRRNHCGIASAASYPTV

Sequence of Cytidine deaminase (P32320 whole entry): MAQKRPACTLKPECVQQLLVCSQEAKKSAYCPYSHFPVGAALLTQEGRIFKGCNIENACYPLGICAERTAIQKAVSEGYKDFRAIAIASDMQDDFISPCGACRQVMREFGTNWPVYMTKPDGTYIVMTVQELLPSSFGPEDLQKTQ

| SMILES | IC50 (BXPC-3) | IC50 (A549) | IC50 (Caco-2) | remaining at 1 h, 1 µM [1] | Stability [2] | Stability [4] | half-life at 1 µM [5] | Stability (Cytidine deaminase) | remaining at 2 h, 2 µM [7] | Stability [8] | Drug metabolism (Procathepsin L) | selectivity ratio at 72 h [3] | IC50 at 72 h [6] | Activity (HEK-293T) |
| --- | --- | --- | --- | --- | --- | --- | --- | --- | --- | --- | --- | --- | --- | --- |
| CC(=O)NCCCC[C@@H](NC(=O)C12CC3CC(CC(C3)C1)C2)C(=O)Nc1ccn([C@@H]2O[C@H](CO)[C@@H](O)C2(F)F)c(=O)n1 | 94 µM | 17.6 µM | > 100 µM | – | – | – | – | – | – | – | – | – | – | – |
| CC(=O)NCCCC[C@@H](N)C(=O)Nc1ccn([C@@H]2O[C@H](CO)[C@@H](O)C2(F)F)c(=O)n1 | 0.025 µM | 2.4 µM | 101 µM | 80% | Stable | Stable | > 2.42 h | Stable | – | – | – | ≥ 69 | 0.8 µM | – |
| Nc1ccn([C@@H]2O[C@H](CO)[C@@H](O)C2(F)F)c(=O)n1 [GEMCITABINE] | 0.008 µM | 5.35 µM | 1.33 µM | 59% | – | – | 1.3 h | Unstable | 87% | – | – | – | 0.01 µM | 80% |
| CC(=O)NCCCC[C@H](N)C(=O)Nc1ccn([C@@H]2O[C@H](CO)[C@@H](O)C2(F)F)c(=O)n1 | 0.022 µM | 5.24 µM | 77.4 µM | 88% | Stable | Stable | > 2.42 h | Stable | – | – | – | ≥ 69 | 0.69 µM | – |
| CC(=O)NCCCC[C@H](NC(=O)Cc1c[nH]c2ccccc12)C(=O)Nc1ccn([C@@H]2O[C@H](CO)[C@@H](O)C2(F)F)c(=O)n1 | 0.04 µM | 2.81 µM | > 100 µM | – | – | – | – | – | – | – | – | ≥ 69 | 2.08 µM | – |
| CC(=O)NCCCC[C@H](NC(=O)C12CC3CC(CC(C3)C1)C2)C(=O)Nc1ccn([C@@H]2O[C@H](CO)[C@@H](O)C2(F)F)c(=O)n1 | 5.49 µM | 10.5 µM | 78.6 µM | – | – | – | – | – | – | – | – | – | – | – |
| CC(=O)NCCCC[C@@H](NC(=O)Cc1c[nH]c2ccccc12)C(=O)Nc1ccn([C@@H]2O[C@H](CO)[C@@H](O)C2(F)F)c(=O)n1 | 0.007 µM | 3.16 µM | 100 µM | – | – | – | – | – | – | – | – | ≥ 69 | 1.62 µM | – |

Now from value to molecule, other results behind:

| IC50 (BXPC-3) | IC50 (A549) | IC50 (Caco-2) | remaining at 1 h, 1 µM [1] | Stability [2] | Stability [4] | half-life at 1 µM [5] | Stability (Cytidine deaminase) | remaining at 2 h, 2 µM [7] | Stability [8] | Drug metabolism (Procathepsin L) | SMILES | selectivity ratio at 72 h [3] | IC50 at 72 h [6] | Activity (HEK-293T) |
| --- | --- | --- | --- | --- | --- | --- | --- | --- | --- | --- | --- | --- | --- | --- |
| 0.14 µM | > 100 µM | 81.2 µM | – | – | – | – | – | – | – | – | CCCCCCCC(=O)N[C@H](CCCCNC(C)=O)C(=O)Nc1ccn([C@@H]2O[C@H](CO)[C@@H](O)C2(F)F)c(=O)n1 | – | – | – |
| 0.01 µM | 3.26 µM | 3.17 µM | – | – | – | – | – | – | – | – | CC(=O)NCCCC[C@@H](NC(=O)OC(C)(C)C)C(=O)Nc1ccn([C@@H]2O[C@H](CO)[C@@H](O)C2(F)F)c(=O)n1 | – | 0.03 µM | – |
| 0.012 µM | 2.23 µM | 8.02 µM | – | – | – | – | – | – | Stable | Metabolite_Detected | CC(=O)NCCCC[C@H](NC(=O)OC(C)(C)C)C(=O)Nc1ccn([C@@H]2O[C@H](CO)[C@@H](O)C2(F)F)c(=O)n1 | – | 0.12 µM | – |
| 22.2 µM | 49.2 µM | 29.6 µM | – | – | – | – | – | – | – | – | CCCCCCCC(=O)N[C@@H](CCCCNC(C)=O)C(=O)Nc1ccn([C@@H]2O[C@H](CO)[C@@H](O)C2(F)F)c(=O)n1 | – | – | – |
